We go through 24 compounds from ChEMBL document CHEMBL2034868, “Synthesis of methoxylated goniothalamin, aza-goniothalamin and γ-pyrones and their in vitro evaluation against human cancer cells” (Bioorg Med Chem, 2012).

Data set [1] deals with U-251. In words: Growth inhibition of human U251 cells after 48 hrs by sulforhodamine B assay. The class given is functional. The essentials: (§1)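 Cells in 96-well plates were exposed for 48 h at 37 °C in 5% CO2 to compounds at 0.25, 2.5, 25 and […] in DMSO/RPMI. Doxorubicin was the positive control at […]. Cells were then fixed with 50% trichloroacetic acid and stained with sulforhodamine B, with protein read at 540 nm. TGI (the concentration where T = T0) was taken by non-linear regression of each cell line's concentration-response curve.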
(Sulforhodamine B stains cellular protein and so reports cell mass.)

The subject of data set [2] is MCF7. In words: Growth inhibition of human MCF7 cells after 48 hrs by sulforhodamine B assay. The class given is functional. Put shortly:
as §1

The nature of data set [3]: Growth inhibition of human NCI/ADR cells after 48 hrs by sulforhodamine B assay. The class given is functional. Put shortly: as §1
Data set [4] has as its system 786-0. In words: Growth inhibition of human 786-0 cells after 48 hrs by sulforhodamine B assay. The class given is functional. The essentials: as §1
The test system of data set [5] is NCI-H460. As to the kind of experiment: Growth inhibition of human NCI-H460 cells after 48 hrs by sulforhodamine B assay. The class given is functional. Put shortly: as §1
The test system of data set [6] is OVCAR-3. In words: Growth inhibition of human OVCAR3 cells after 48 hrs by sulforhodamine B assay. The class given is functional. Put shortly: as §1
For data set [7], the system named is HT-29. In words: Growth inhibition of human HT-29 cells after 48 hrs by sulforhodamine B assay. The class given is functional. Put shortly: as §1
Data set [8] in a line: Growth inhibition of human HaCaT cells after 48 hrs by sulforhodamine B assay. The class given is cell-based. The essentials:
as §1

What is called TGI is the concentration giving total growth inhibition. Read a high TGI as lower sensitivity of the cells.

The structures appear in SMILES notation.

In the case of `O=C1C=COC(/C=C/c2ccccc2)C1` (configuration not stated), the GI in data set [1] stood at 121.8 µM; in data set [2], 152.6 µM; in data set [3] it was 105.3 µM; in data set [4], 138.2 µM; in data set [5] it was 82.4 µM; in data set [6], 58.2 µM. In data set [7], the GI was found to be 123.6 µM. In data set [8], total growth inhibition (TGI at 48 h) required 126 µM.
On to `O=C1C=COC(/C=C/c2ccc(C(F)(F)F)cc2)C1` (configuration not stated), for which the GI in data set [1] amounted to 38.6 µM; in data set [2] it was 41.2 µM; in data set [3], 51.6 µM; in data set [4], 39.6 µM; in data set [5], 95.6 µM; in data set [6], 58.2 µM. Moreover, in data set [7], the GI came to 33.3 µM. Besides, in data set [8], net growth stopped (TGI at 48 h) at 123 µM.
As for `COc1ccc(/C=C/C2CC(=O)C=CO2)cc1` (configuration not stated), the GI amounted to 151.9 µM in data set [1]; 155.5 µM in data set [2]; 239.3 µM in data set [3]; 191.5 µM in data set [4]; 149.4 µM in data set [5]; 87.4 µM in data set [6]. Besides, the GI in data set [7] was determined as 203.9 µM. The compound further registered a total growth inhibition concentration (TGI) at 48 h in data set [8] of 144 µM.
In the case of `COc1ccc(/C=C/C2CC(=O)C=CO2)cc1OC` (configuration not stated), the GI in data set [1] turned out to be 86.9 µM; in data set [2], 130.2 µM; in data set [3] it was 145.8 µM; in data set [4], 145.1 µM; in data set [5], 89.6 µM; in data set [6] it was 74.3 µM. This compound also yielded a GI in data set [7] of 123.2 µM. Also, in data set [8], the total growth inhibition concentration (TGI) at 48 h stood at 134 µM.
On to `COc1cc(/C=C/C2CC(=O)C=CO2)cc(OC)c1OC` (configuration not stated), for which the GI in data set [1] stood at 101.8 µM; in data set [2] it was 149.4 µM; in data set [3], 223.2 µM; in data set [4], 125 µM; in data set [5], 127.3 µM; in data set [6] it was 85.4 µM. Moreover, in data set [7], the GI was 134.5 µM. This compound also returned a total growth inhibition concentration (TGI) at 48 h in data set [8] of 155 µM.
Regarding `O=C1C=COC(/C=C/c2ccc3c(c2)OCO3)C1` (configuration not stated), the GI came to 77 µM in data set [1]; 81.4 µM in data set [2]; 186.8 µM in data set [3]; 104.1 µM in data set [4]; 147.4 µM in data set [5]; 101.7 µM in data set [6]. In data set [7], this compound returned a GI of 126.9 µM. Besides, net growth in data set [8] stopped (TGI at 48 h) at 145 µM.
Turning to `O=c1ccoc(/C=C/c2ccccc2)c1`, the GI in data set [1] was found to be 285.4 µM; in data set [2], 691.1 µM; in data set [3], 514.2 µM; in data set [4], 409.9 µM; in data set [5] it was 508.5 µM; in data set [6], 545.5 µM. In data set [7], this compound yielded a GI of 344.1 µM. This compound also displayed a total growth inhibition concentration (TGI) at 48 h in data set [8] of 711 µM.
Take `COc1ccc(/C=C/c2cc(=O)cco2)cc1`: the GI stood at 278.4 µM in data set [1]; 395.9 µM in data set [2]; 309.9 µM in data set [3]; 376.8 µM in data set [4]; 606.1 µM in data set [5]; 327.9 µM in data set [6]. The compound further displayed a GI in data set [7] of 379.2 µM. Besides, the TGI at 48 h in data set [8] was determined as 710 µM.
Turning to `COc1ccc(/C=C/c2cc(=O)cco2)cc1OC`, the GI in data set [1] came out at 338.9 µM; in data set [2], 953.6 µM; in data set [3], 407.9 µM; in data set [4], 635.4 µM; in data set [5], 545.5 µM; in data set [6] it was 540.2 µM. This compound also yielded a GI in data set [7] of 806.7 µM. The total growth inhibition concentration (TGI) at 48 h in data set [8] was 690 µM.
Turning to `COc1ccc(C2CC(=O)C=CO2)cc1` (configuration not stated), the GI in data set [1] amounted to 226.1 µM; in data set [2], 172.9 µM; in data set [3], 419.6 µM; in data set [4], 197 µM; in data set [5], 192.8 µM; in data set [6], 248.6 µM. Also, the GI in data set [7] came out at 203.4 µM. In data set [8], this compound returned a total growth inhibition concentration (TGI) at 48 h of 264 µM.
For the compound `COc1ccc(-c2cc(=O)cco2)cc1`, the GI in data set [1], in data set [2], in data set [3], in data set [4], in data set [5] and in data set [6] was >1236.3 µM in each case. In addition, the GI in data set [7] is >1236.3 µM. Besides, the total growth inhibition concentration (TGI) at 48 h in data set [8] is > 1240 µM.
With `COc1ccc(C2CC(=O)C(Br)=CO2)cc1` (configuration not stated), the GI in data set [1] amounted to 46.4 µM; in data set [2] it was 42.2 µM; in data set [3] it was 52.9 µM; in data set [4], 33.4 µM; in data set [5], 117.7 µM; in data set [6] it was 113.5 µM. In addition, in data set [7], the GI amounted to 69 µM. The total growth inhibition concentration (TGI) at 48 h in data set [8] was found to be 164 µM.
As for `COc1ccc(C2CC(=O)C(I)=CO2)cc1` (configuration not stated), the GI in data set [1] amounted to 24.4 µM; in data set [2] it was 43.2 µM; in data set [3], 39.7 µM; in data set [4], 27 µM; in data set [5], 74.6 µM; in data set [6], 38.2 µM. Further, the GI in data set [7] was 24.4 µM. In addition, net growth in data set [8] stopped (TGI at 48 h) at 53.3 µM.
Consider `O=C1C=CCC(/C=C/c2ccccc2)N1` (configuration not stated), for which the GI is 797.6 µM in data set [1]; 607.4 µM in data set [2]; 966.6 µM in data set [3]; >1254.8 µM in data set [4]; 928.5 µM in data set [5]; >1254.8 µM in data set [6]. The compound also yielded a GI in data set [7] of 1195.8 µM. Also, in data set [8], the TGI at 48 h was > 1250 µM.
`O=C1C=CCC(/C=C/c2ccccc2C(F)(F)F)N1` (configuration not stated): the GI in data set [1] came to 69.9 µM; in data set [2] it was 120.2 µM; in data set [3] it was 40.6 µM; in data set [4] it was 123.4 µM; in data set [5], 194.7 µM; in data set [6], 329.3 µM. This compound had a GI in data set [7] of 195.4 µM. For the same compound, the total growth inhibition concentration (TGI) at 48 h in data set [8] is 249 µM.
In the case of `O=C1C=CCC(/C=C/c2ccc(C(F)(F)F)cc2)N1` (configuration not stated), the GI in data set [1] is 130.3 µM; in data set [2], 149.5 µM; in data set [3] it was 71.8 µM; in data set [4], 127.8 µM; in data set [5] it was 150.4 µM; in data set [6], 126 µM. Besides, in data set [7], the GI was 139.2 µM. In data set [8], this compound gave a TGI at 48 h of 174 µM.
Take `COc1ccc(/C=C/C2CC=CC(=O)N2)cc1` (configuration not stated): the GI in data set [1] is 981.3 µM; in data set [2] it was >1090.4 µM; in data set [3], 841.7 µM; in data set [4], >1090.4 µM; in data set [5] it was >1090.4 µM; in data set [6], 786.8 µM. The GI in data set [7] is >1090.4 µM. In addition, the concentration for total growth inhibition (TGI) at 48 h in data set [8] is > 1090 µM.
For `COc1ccc(/C=C/C2CC=CC(=O)N2)c(OC)c1` (configuration not stated), the GI in data set [1], in data set [2], in data set [3], in data set [4], in data set [5] and in data set [6] was >964.1 µM each time. Also, in data set [7], the GI is >964.1 µM. Besides, in data set [8], the concentration for total growth inhibition (TGI) at 48 h was > 964 µM.
With `COc1ccc(/C=C/C2CC=CC(=O)N2)cc1OC` (configuration not stated), the GI in data set [1], in data set [2], in data set [3], in data set [4], in data set [5] and in data set [6] was >964.1 µM throughout. For the same compound, in data set [7], the GI is >964.1 µM. For the same compound, the TGI at 48 h in data set [8] is > 964 µM.
For the compound `COc1cc(/C=C/C2CC=CC(=O)N2)cc(OC)c1` (configuration not stated), the GI in data set [1] stood at 169.9 µM; in data set [2] it was 146.4 µM; in data set [3], 203.2 µM; in data set [4] it was 173.4 µM; in data set [5] it was 145.5 µM; in data set [6], 232.1 µM. In data set [7], the GI was 196.6 µM. The same compound displayed a TGI at 48 h in data set [8] of 212 µM.
Take `COc1cc(/C=C/C2CC=CC(=O)N2)cc(OC)c1OC` (configuration not stated): the GI in data set [1], in data set [2], in data set [3], in data set [4], in data set [5] and in data set [6] was >864.1 µM throughout. Moreover, the GI in data set [7] was >864.1 µM. Moreover, the concentration for total growth inhibition (TGI) at 48 h in data set [8] is > 864 µM.
Take `COc1cc(OC)c(OC)cc1/C=C/C1CC=CC(=O)N1` (configuration not stated): the GI in data set [1], in data set [2], in data set [3], in data set [4], in data set [5] and in data set [6] was >864.1 µM throughout. Further, in data set [7], the GI was >864.1 µM. Moreover, in data set [8], the TGI at 48 h was > 864 µM.
As for `O=C1C=CCC(/C=C/c2ccccc2C(F)(F)F)O1` (racemic), the GI in data set [1] was 43.4 µM; in data set [2] it was 50.4 µM; in data set [3], 75.5 µM; in data set [4], 52.3 µM; in data set [5], 241.5 µM; in data set [6], 295.6 µM. The GI in data set [7] was 71.7 µM. In data set [8], this compound yielded a TGI at 48 h of 82.7 µM.
Consider `O=C1C=CCC(/C=C/c2ccc(C(F)(F)F)cc2)O1` (racemic), for which the GI in data set [1] amounted to 36.8 µM; in data set [2], 51 µM; in data set [3] it was 54.8 µM; in data set [4] it was 44.5 µM; in data set [5], 476.9 µM; in data set [6], 167.2 µM. Moreover, the GI in data set [7] amounted to 36.2 µM. For the same compound, net growth in data set [8] stopped (TGI at 48 h) at 69.7 µM.
